The values that follow come from ChEMBL document CHEMBL1759856, “Synthesis and study of 2-amino-7-bromofluorenes modified with nitroxides and their precursors as dual anti-amyloid and antioxidant active compounds” (Eur J Med Chem, 2011).

Calls of active or inactive are those of the source. No cut-off for these calls is given here.

Assay [1] in a line: Antioxidant activity assessed as peroxyl radical scavenging activity at 10 uM by fluorescence quenching assay. It is filed as functional. In short, it runs like this: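 Peroxyl radicals were assayed with a commercial ORAC kit, per the manufacturer's protocol, with compound at 10 µM. The read-out was quenching of indicator fluorescence (ex 480 nm, em 520 nm).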
Assay [2] is described as follows: Antioxidant activity assessed as hydroxyl radical scavenging activity by electron paramagnetic resonance spectra analysis. It is filed as functional. Further details: concentration or dose not given beside the values. In short, it runs like this:
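For EPR, 9 µl of ROS mixture was combined immediately with 1 µl of compound from a 2 mM stock. About 5 µl was loaded into a sealed quartz capillary for measurement.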

The nature of assay [3]: Antioxidant activity assessed as hydroxyl radical scavenging activity at 0.2 to 10 uM. It is filed as functional. An outline of the steps: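 Hydroxyl radical scavenging was measured with a commercial HORAC kit, per the manufacturer's protocol, at compound concentrations of 0.2, 1 and 10 µM. Read-out was fluorescence (ex 485 nm, em 530 nm) of a reporter that is inversely proportional to surviving radical. Distilled water served as control.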

The subject of assay [4] is HBMEC. The experiment in a line: Antiinflammatory activity in HBMEC cells assessed as inhibition of TGRL lipolysis-induced IL-8 gene expression by RT-PCR analysis relative to control. It is filed as functional, cell-based. Particulars: Homo sapiens. An outline of the steps: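 HBMEC (passage 6) were grown in serum-free or 10%-serum complete medium on attachment factor at 37°C in 5% CO2. Cells were pretreated 30 min with 200 µM compound, then exposed 3 h to TGRL (150 mg/dL) plus lipoprotein lipase (2 U/mL), preincubated together 30 min at 37°C. IL-8 mRNA was measured by SYBR Green qRT-PCR, normalized to GAPDH, comparative CT; N = 3.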

A short description of assay [5]: Antioxidant activity assessed as peroxyl radical scavenging activity by electron paramagnetic resonance spectra analysis. It is filed as functional.
The subject of assay [6] is HBMEC. The experiment in a line: Antiinflammatory activity in HBMEC cells assessed as inhibition of TGRL lipolysis-induced ATF3 gene expression by RT-PCR analysis relative to control. It is filed as functional, cell-based. The following applies: Homo sapiens. In short, it runs like this: (§1)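 Human brain microvascular endothelial cells (passage 6) grown at 37°C, 5% CO2; pre-treated 30 min with 200 µM compound, then 3 h with TGRL (150 mg/dL) plus lipoprotein lipase (2U/mL), pre-incubated together 30 min at 37°C. Total RNA reverse-transcribed; SYBR Green real-time PCR normalised to GAPDH, comparative CT method; N = 3.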

In assay [7] the test system is HBMEC. The experiment in a line: Antiinflammatory activity in HBMEC cells assessed as inhibition of TGRL lipolysis-induced COX-2 gene expression by RT-PCR analysis relative to control. It is filed as functional, cell-based. The following applies: Homo sapiens. An outline of the steps: as §1

In the case of `CC1(C)C=C(CNc2ccc3c(c2)Cc2cc(Br)ccc2-3)CC(C)(C)N1[O]`, the outcome (in assay [1]; in assay [3]; in the assay on HBMEC [4]) was Active. Also, the Activity in assay [2] is 26%.

`CC1(C)C=C(CNc2ccc3c(c2)Cc2cc(Br)ccc2-3)C(C)(C)N1[O]`: the result in assay [1] and in assay [3] was Active. The Activity in assay [5] came to 73%; in assay [2] it was 28%. Further, the outcome with HBMEC [4] was inactive.

Take `CN(CC1=CC(C)(C)N([O])C1(C)C)c1ccc2c(c1)Cc1cc(Br)ccc1-2`: the figures for the fold change (FC) with HBMEC [6] and with HBMEC [7] were 18.3 and 2.7, respectively. The result in assay [1] and in assay [3] was Active. Further, the Activity in assay [2] stood at 18%.

In the case of `CC1(C)CC(O)CC(C)(C)N1[O]`, the outcome in assay [1] and in assay [3] was Active.

As to `CN1C(C)(C)C=C(CNc2ccc3c(c2)Cc2cc(Br)ccc2-3)C1(C)C`, the outcome in assay [1] and in assay [3] was Active. Further, the Activity in assay [5] turned out to be 100%; in assay [2] it was 29%. Besides, the result with HBMEC [4] was inactive.

With `CC1(C)C(Br)=C(CNc2ccc3c(c2)Cc2cc(Br)ccc2-3)C(C)(C)N1[O]`, the outcome in assay [1] and in assay [3] was Active. In addition, the Activity in assay [2] came to 10%. Moreover, the outcome in the assay on HBMEC [4] was inactive.

For `CC1(C)C=C(CNc2ccc3c(c2)Cc2cc(Br)ccc2-3)CC(C)(C)N1O`, the result (in assay [1]; in assay [3]; in the assay on HBMEC [4]) was Active. For the same molecule, the Activity in assay [5] stood at 80%; in assay [2], 61%.

Consider `CN(CC1=CC(C)(C)NC1(C)C)c1ccc2c(c1)Cc1cc(Br)ccc1-2`, for which the result in assay [1] and in assay [3] was Active. Further, the Activity in assay [5] came to 100%; in assay [2], 18%. Besides, in the assay on HBMEC [4], the result was inactive.

As to `CN(C)c1ccc2c(c1)Cc1cc(Br)ccc1-2`, the outcome in assay [1] and in assay [3] was Active.
